Experiment: Inhibition of Dictyostelium discoideum AX2 RNase P by double reciprocal plot
Outline: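 RNase P purified from D. discoideum wild-type cells; 37 °C reactions in buffer D (50 mM Tris/HCl pH 7.6, 10 mM NH4Cl, 5 mM MgCl2, 5 mM DTT) with 2–5 fmol in vitro labeled S. pombe pre-tRNASer transcript and 1.3 µg enzyme-fraction protein, 10% DMSO; stopped with formamide/EDTA dye. Ki from slopes of 1/v vs 1/[pre-tRNA] plots replotted against inhibitor concentration.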

| Ki | SMILES |
| --- | --- |
| 20 µM | CC1=C(/C=C/C(C)=C/C=C/C(C)=C\C(=O)O)C(C)(C)CCC1 [ISOTRETINOIN] |
| 15 µM | CC1=C(/C=C/C(C)=C/C=C/C(C)=C/C(=O)O)C(C)(C)CCC1 [TRETINOIN] |
| 8 µM | COc1cc(C)c(/C=C/C(C)=C/C=C/C(C)=C/C(=O)O)c(C)c1C [ACITRETIN] |
| 2.45 µM | COc1cc(C)c(/C=C/C(C)=C/C=C/C(C)=C/C(=O)NCCCNCCCCNCCCN)c(C)c1C [N1-Acitretinylspermine] |

The next lines start with the compound.

| SMILES | Ki |
| --- | --- |
| CC1=C(/C=C/C(C)=C/C=C/C(C)=C/CO)C(C)(C)CCC1 [RETINOL] | 1480 µM |
| CCOC(=O)c1ccc(/C=C(\C)c2ccc3c(c2)C(C)(C)CCC3(C)C)cc1 [AROTINOID] | 4350 µM |
| C/C(=C\c1ccc(C(=O)O)cc1)c1ccc2c(c1)C(C)(C)CCC2(C)C | 45 µM |
| CC1=C(/C=C/C(C)=C/C=C/C(C)=C/C(=O)N(CCCN)CCCCN(CCCN)C(=O)/C=C(C)/C=C/C=C(C)/C=C/C2=C(C)CCCC2(C)C)C(C)(C)CCC1 | 1.1 µM |
| CCS(=O)(=O)c1ccc(/C=C(\C)c2ccc3c(c2)C(C)(C)CCC3(C)C)cc1 [ETAROTENE] | 3600 µM |
| CC1=C(/C=C/C(C)=C/C=C/C(C)=C/C(=O)NCCCNCCCCNCCCN)C(C)(C)CCC1 | 2.4 µM |

From ChEMBL document CHEMBL1158388, “Preparation of spermine conjugates with acidic retinoids with potent ribonuclease P inhibitory activity” (Eur J Med Chem, 2009)
